From PubChem
T cruzi inh = T. cruzi replication inhibition | T. cruzi beta-gal in NIH3T3, luminescence, 90 h | inhibition, % (concentration not given with the values) | hit rate 1.4% among 300,000;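 active means mean inhibition across valid replicates above about 55%, limit read from the data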;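 further: signal also drops with host cell toxicity which is not excluded here; higher percent means less beta-gal luminescence so fewer parasites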
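System: mouse NIH/3T3 fibroblasts infected with β-gal-expressing T. cruzi Tulahuen C4 / Input: NIH/3T3 cells, 5,000 per well / Buffer or medium: Low-serum DMEM with 2% FBS / Probe or stimulus: 5000 reporter trypomastigotes per well / Schedule: ≥90 h infection period, 3 h prior cell attachment / Measured by: GalScreen luminescence, 60 min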
MIN6 prolif = induces beta-cell replication in MIN6 cells | proliferation, % at 10 µM | AID 2380 | MIN6 cells proliferation, ATPlite luminescence, 48 h; cells starved in 0.2% serum; 100% = growth in 10% serum | hit rate 0.29% among 330,000;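 active means compounds whose signal lies at least 3.5 SD above the mean of all wells on their plate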
TAG inh = triacylglycerol accumulation inhibition; H9c2 cells, Nile Red lipid (TAG) fluorescence; cells loaded with 200 µM oleic acid; inhibition, % at 12.5 µM; hit rate 0.66% among 230,000; AID 651582;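 active means pattern-corrected inhibition of lipid staining of at least 50% with the nuclear-stain viability signal not falling by more than 50%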
NR1D1 modulator = modulators of human Rev-erb alpha DNA binding; AID 1259318; hit rate 0.79% among 370,000; P20393; Rev-erbα–FITC-DNA binding, fluorescence polarization, 90 min; activity, % at 10 µM;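 active means activity above about 14%, limit read from the data; passing the limit was not always enough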
Target sequence (P20393 whole entry, looked up): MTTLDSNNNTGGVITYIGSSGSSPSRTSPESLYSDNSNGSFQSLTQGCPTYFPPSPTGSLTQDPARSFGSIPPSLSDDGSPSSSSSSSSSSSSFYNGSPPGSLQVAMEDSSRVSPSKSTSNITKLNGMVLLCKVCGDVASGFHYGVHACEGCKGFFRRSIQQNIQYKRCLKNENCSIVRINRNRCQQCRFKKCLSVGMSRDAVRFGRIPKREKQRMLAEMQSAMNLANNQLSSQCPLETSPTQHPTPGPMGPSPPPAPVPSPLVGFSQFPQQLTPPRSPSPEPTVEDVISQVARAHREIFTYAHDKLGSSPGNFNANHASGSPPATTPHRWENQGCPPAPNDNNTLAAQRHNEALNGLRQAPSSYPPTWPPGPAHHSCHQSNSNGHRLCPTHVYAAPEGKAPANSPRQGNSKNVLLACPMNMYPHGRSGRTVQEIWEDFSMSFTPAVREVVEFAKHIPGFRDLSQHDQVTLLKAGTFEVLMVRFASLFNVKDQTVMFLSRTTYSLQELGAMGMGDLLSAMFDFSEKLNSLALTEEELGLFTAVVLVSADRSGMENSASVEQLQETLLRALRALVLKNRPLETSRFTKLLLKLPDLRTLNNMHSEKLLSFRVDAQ
PG9 binder = small molecules binding HIV-1 gp120 antibody PG9 | TR-FRET gp120-PG9 antibody binding | inhibition, % at 6.7 µM | hit rate 0.43% among 360,000 | AID 624416; in the data active means inhibition above about 8.5%
iPSC survival up = increases survival of single human iPS cells; AID 602274; survival enhancement, % at 20 µM; hit rate 0.044% among 360,000; hiPSC single-cell survival, ATPlite luminescence; 100% = ROCK inhibitor wells, 0% = DMSO; in the data active means survival enhancement above about 18%;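 further: cells exposed to compounds for 16 hours before the ATP read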
NR1D1 mod conf = Rev-erb alpha (human) modulation, hit confirmation. shares compounds with NR1D1 modulator. Rev-erb alpha FITC-DNA binding, fluorescence polarization, 90 min. activation, % at 25 µM. hit rate 61% among 3,000. AID 1259319;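 active means activation at or above a set limit, or at least 3 SD above the negative control mean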
RORg counter = affects RORgamma DNA binding in a Rev-erb alpha counter-screen; hit rate 8% among 910; purified RORgamma protein-FITC-DNA binding, fluorescence polarization; shares compounds with NR1D1 modulator; IC50, µM; AID 1259320;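 active means Compounds whose fitted half-maximal concentration for disrupting protein-DNA binding is below 10 micromolar; the record names Rev-erb in its text, so the target is in doubt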
Numbers stand for hits. Hits are enriched below; roughly 2.9% of the tested compounds scored in any of these assays.

How did O=S(=O)(c1cccc2nsnc12)N1CCNCC1 do in these assays?
T cruzi inh: inactive; MIN6 prolif: inactive; NR1D1 modulator: 25; PG9 binder: inactive; iPSC survival up: inactive; NR1D1 mod conf: inactive

Results for COCCNC(=S)N1CCN(c2nc3ccccc3s2)CC1 ?
T cruzi inh: inactive; MIN6 prolif: inactive; TAG inh: inactive; NR1D1 modulator: inactive; PG9 binder: inactive; iPSC survival up: inactive

How did CCOc1ccc(-c2nc(S(=O)(=O)c3ccccc3)c(NC)o2)cc1 do in these assays?
T cruzi inh: inactive; MIN6 prolif: inactive; TAG inh: inactive; NR1D1 modulator: 47; PG9 binder: inactive; iPSC survival up: inactive; NR1D1 mod conf: inactive

How did CN(C)C(=O)CSc1nc(-c2cccs2)c(-c2cccs2)[nH]1 do in these assays?
T cruzi inh: inactive; MIN6 prolif: inactive; NR1D1 modulator: 22; PG9 binder: inactive; iPSC survival up: inactive; NR1D1 mod conf: 24

How did O=C(NCCC(c1ccccc1)c1ccccc1)c1cnc2sccn2c1=O do in these assays?
T cruzi inh: inactive; MIN6 prolif: inactive; TAG inh: inactive; NR1D1 modulator: 26; PG9 binder: inactive; iPSC survival up: inactive; NR1D1 mod conf: inactive

What do the screens show for `O=C(N[C@@H](CCC/[N+]([O-])=C/c1ccccc1)C(=O)O)OCc1ccccc1`?
TAG inh: inactive; NR1D1 modulator: inactive; PG9 binder: inactive; iPSC survival up: inactive

How did CCC(C)N(C(=O)CSc1nc(-c2cccs2)nc2ccccc12)C1CCS(=O)(=O)C1 (stereo unspecified) do in these assays?
TAG inh: inactive; NR1D1 modulator: inactive; PG9 binder: inactive; iPSC survival up: inactive

What do the screens show for `CCCCCCCCCCOC(=O)Cn1c(COc2ccc(OC)cc2)[n+](C)c2ccccc21`?
T cruzi inh: inactive; MIN6 prolif: inactive; iPSC survival up: inactive

How did Cc1nn(C)c(C)c1N1C(=O)c2cccc3c(N)ccc(c23)C1=O do in these assays?
NR1D1 modulator: 175; PG9 binder: inactive; iPSC survival up: inactive; NR1D1 mod conf: 157; RORg counter: 1.8

Results for CCCCSc1nc2sc3c(c2c(=O)n1-c1ccc(OC)cc1)CCN(C)C3 ?
T cruzi inh: inactive; MIN6 prolif: inactive; NR1D1 modulator: inactive; PG9 binder: inactive; iPSC survival up: inactive

Results for N=C1C(c2nc3ccccc3s2)=C(O)CN1C1CCCCC1 ?
T cruzi inh: inactive; MIN6 prolif: inactive; NR1D1 modulator: 20; PG9 binder: inactive; iPSC survival up: inactive; NR1D1 mod conf: inactive

Results for O=C(NCC1CCCCC1)c1cccc([N+](=O)[O-])c1 ?
T cruzi inh: inactive; MIN6 prolif: inactive; TAG inh: inactive; NR1D1 modulator: inactive; PG9 binder: inactive; iPSC survival up: inactive

What do the screens show for `CCOC(=O)/C(C#N)=C\c1ccc(OCC(=O)Nc2ccc(C)cc2C)c(OC)c1`?
T cruzi inh: inactive; MIN6 prolif: inactive; TAG inh: inactive; NR1D1 modulator: 28; PG9 binder: inactive; iPSC survival up: inactive; NR1D1 mod conf: 21

What do the screens show for `CC(O)/C=C/c1cccc[n+]1C` (stereo unspecified)?
MIN6 prolif: inactive; NR1D1 modulator: inactive; PG9 binder: inactive; iPSC survival up: inactive

How did COc1ccc(Oc2nnc(-c3ccc(C)cc3)c3ccccc23)cc1 do in these assays?
T cruzi inh: inactive; MIN6 prolif: inactive; NR1D1 modulator: 27; PG9 binder: inactive; iPSC survival up: inactive; NR1D1 mod conf: inactive

How did O=C(CSc1nnc(-c2ccccc2O)o1)Oc1ccc(OCc2ccccc2)cc1 do in these assays?
T cruzi inh: inactive; MIN6 prolif: inactive; TAG inh: inactive; NR1D1 modulator: 36; PG9 binder: inactive; iPSC survival up: inactive; NR1D1 mod conf: inactive

What do the screens show for `CCc1nc(NC(C)C)c2oc3ccccc3c2n1`?
T cruzi inh: inactive; MIN6 prolif: inactive; NR1D1 modulator: inactive; PG9 binder: inactive; iPSC survival up: inactive

Results for Oc1[nH]c2ccc(Br)cc2c1N=NC(=S)N1CCOCC1 ?
T cruzi inh: 55; MIN6 prolif: inactive; TAG inh: inactive; NR1D1 modulator: 19; PG9 binder: inactive; iPSC survival up: inactive; NR1D1 mod conf: 24

What do the screens show for `Cc1cc(NC(=O)c2ccc(S(=O)(=O)N3CCOCC3)cc2)nc2c1c(=O)oc1ccccc12`?
T cruzi inh: inactive; MIN6 prolif: inactive; NR1D1 modulator: 36; PG9 binder: inactive; NR1D1 mod conf: inactive

What do the screens show for `NS(=O)(=O)c1ccc2nc(NC(=O)Nc3ccccc3F)sc2c1`?
T cruzi inh: inactive; MIN6 prolif: inactive; NR1D1 modulator: inactive; PG9 binder: inactive; iPSC survival up: inactive

Results for CCOCCCNc1nc2c(c(=O)n(C)c(=O)n2C)n1CCCc1ccccc1 ?
T cruzi inh: inactive; MIN6 prolif: inactive; TAG inh: inactive; NR1D1 modulator: inactive; PG9 binder: inactive; iPSC survival up: inactive

What do the screens show for `COc1cccc(CC2(CO)CCCN(Cc3ccccc3-c3ccco3)C2)c1` (stereo unspecified)?
T cruzi inh: inactive; MIN6 prolif: inactive; TAG inh: inactive; NR1D1 modulator: inactive; PG9 binder: inactive; iPSC survival up: inactive

What do the screens show for `CCOC(=O)Cc1csc(/N=C/c2c(O)n(-c3ccc(C)c(C)c3)c(=O)c3ccccc23)n1`?
T cruzi inh: inactive; MIN6 prolif: inactive; NR1D1 modulator: 23; PG9 binder: inactive; iPSC survival up: inactive; NR1D1 mod conf: inactive

Results for COc1cc(C(=O)Nc2ccc(Oc3ncnc4sc(-c5ccccc5)cc34)cc2)cc(OC)c1OC ?
T cruzi inh: inactive; MIN6 prolif: inactive; NR1D1 modulator: 30; PG9 binder: inactive; iPSC survival up: inactive; NR1D1 mod conf: inactive

What do the screens show for `CC(=O)NN1C(=O)/C(=C\c2ccc(O)cc2)SC1=S`?
T cruzi inh: inactive; MIN6 prolif: inactive; TAG inh: inactive; NR1D1 modulator: 20; PG9 binder: inactive; iPSC survival up: inactive; NR1D1 mod conf: 19

How did COc1ccc(/C=C/C(=O)C2C(=O)C=C(C)OC2=O)cc1O (stereo unspecified) do in these assays?
T cruzi inh: inactive; MIN6 prolif: inactive; NR1D1 modulator: inactive; PG9 binder: inactive; iPSC survival up: inactive

What do the screens show for `CSc1nnc2c3ccccc3n(Cc3ccccc3)c2n1`?
T cruzi inh: inactive; MIN6 prolif: inactive; TAG inh: inactive; NR1D1 modulator: 22; PG9 binder: inactive; iPSC survival up: inactive; NR1D1 mod conf: 24

Results for CC(c1nccs1)N(C)c1nc2nonc2nc1NC1CC1 (stereo unspecified) ?
T cruzi inh: inactive; MIN6 prolif: inactive; TAG inh: inactive; NR1D1 modulator: inactive; PG9 binder: inactive; iPSC survival up: inactive

Results for CC1CCN(CC(O)COCCOc2ccc(Br)cc2)CC1 (stereo unspecified) ?
T cruzi inh: inactive; MIN6 prolif: inactive; NR1D1 modulator: inactive; PG9 binder: inactive; iPSC survival up: inactive
